Tests used:
RPS6KA1/RPS6KA2/RPS6KA3 = RPS6KA1/RPS6KA2/RPS6KA3 (Homo sapiens, UniProt P51812+Q15349+Q15418); test: Inhibition of RSK1/2/3 in human HeLa cells lysate pre incubated for 15 mins followed by ATP acyl phosphate probe addition and measured after 10 mins by LC-MS/MS analysis; type: subcellular
[1] = target: T1, Dual specificity mitogen-activated protein kinase kinase 1 (Homo sapiens, UniProt Q02750); test: Inhibition of MAP2K1 in human HeLa cells lysate pre incubated for 15 mins followed by ADP acyl phosphate probe addition and measured after 10 mins by LC-MS/MS analysis; type: subcellular
T1 sequence (Q02750 whole entry, canonical isoform): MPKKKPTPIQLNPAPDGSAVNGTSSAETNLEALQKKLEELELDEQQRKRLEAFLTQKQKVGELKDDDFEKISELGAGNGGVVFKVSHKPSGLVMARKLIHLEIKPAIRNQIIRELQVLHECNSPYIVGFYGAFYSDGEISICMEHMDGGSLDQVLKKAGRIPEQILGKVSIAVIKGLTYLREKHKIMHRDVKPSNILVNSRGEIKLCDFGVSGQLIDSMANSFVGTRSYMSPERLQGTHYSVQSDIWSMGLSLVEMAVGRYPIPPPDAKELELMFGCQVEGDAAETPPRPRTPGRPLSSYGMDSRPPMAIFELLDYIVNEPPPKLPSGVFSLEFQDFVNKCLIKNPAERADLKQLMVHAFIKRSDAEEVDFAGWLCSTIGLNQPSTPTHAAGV

[2] = target: Phosphorylase b kinase gamma catalytic chain, liver/testis isoform (Homo sapiens, UniProt P15735); test: Inhibition of PHKg2 in human HeLa cells lysate pre incubated for 15 mins followed by ADP acyl phosphate probe addition and measured after 10 mins by LC-MS/MS analysis; type: subcellular
[3] = target: EKC/KEOPS complex subunit TP53RK (Homo sapiens, UniProt Q96S44); test: Inhibition of PRPK in human HeLa cells lysate pre incubated for 15 mins followed by ADP acyl phosphate probe addition and measured after 10 mins by LC-MS/MS analysis; type: subcellular
EKC/KEOPS complex subunit TP53RK, sequence (Q96S44 whole entry, one chain of several): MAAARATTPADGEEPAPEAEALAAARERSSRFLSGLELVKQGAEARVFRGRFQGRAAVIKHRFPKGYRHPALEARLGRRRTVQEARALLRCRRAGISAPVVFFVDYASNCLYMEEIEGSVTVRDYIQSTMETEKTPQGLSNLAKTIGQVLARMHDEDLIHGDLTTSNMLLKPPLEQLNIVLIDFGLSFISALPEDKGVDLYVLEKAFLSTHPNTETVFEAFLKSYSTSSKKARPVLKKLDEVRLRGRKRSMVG

[4] = target: Cyclin-dependent kinase 13 (Homo sapiens, UniProt Q14004); test: Inhibition of CHED in human HeLa cells lysate at 50 uM pre incubated for 15 mins followed by ADP acyl phosphate probe addition and measured after 10 mins by LC-MS/MS analysis relative to control; type: subcellular; conditions: time 25.0 min
Cyclin-dependent kinase 13, sequence (Q14004 whole entry, looked up, the tested form may be a part): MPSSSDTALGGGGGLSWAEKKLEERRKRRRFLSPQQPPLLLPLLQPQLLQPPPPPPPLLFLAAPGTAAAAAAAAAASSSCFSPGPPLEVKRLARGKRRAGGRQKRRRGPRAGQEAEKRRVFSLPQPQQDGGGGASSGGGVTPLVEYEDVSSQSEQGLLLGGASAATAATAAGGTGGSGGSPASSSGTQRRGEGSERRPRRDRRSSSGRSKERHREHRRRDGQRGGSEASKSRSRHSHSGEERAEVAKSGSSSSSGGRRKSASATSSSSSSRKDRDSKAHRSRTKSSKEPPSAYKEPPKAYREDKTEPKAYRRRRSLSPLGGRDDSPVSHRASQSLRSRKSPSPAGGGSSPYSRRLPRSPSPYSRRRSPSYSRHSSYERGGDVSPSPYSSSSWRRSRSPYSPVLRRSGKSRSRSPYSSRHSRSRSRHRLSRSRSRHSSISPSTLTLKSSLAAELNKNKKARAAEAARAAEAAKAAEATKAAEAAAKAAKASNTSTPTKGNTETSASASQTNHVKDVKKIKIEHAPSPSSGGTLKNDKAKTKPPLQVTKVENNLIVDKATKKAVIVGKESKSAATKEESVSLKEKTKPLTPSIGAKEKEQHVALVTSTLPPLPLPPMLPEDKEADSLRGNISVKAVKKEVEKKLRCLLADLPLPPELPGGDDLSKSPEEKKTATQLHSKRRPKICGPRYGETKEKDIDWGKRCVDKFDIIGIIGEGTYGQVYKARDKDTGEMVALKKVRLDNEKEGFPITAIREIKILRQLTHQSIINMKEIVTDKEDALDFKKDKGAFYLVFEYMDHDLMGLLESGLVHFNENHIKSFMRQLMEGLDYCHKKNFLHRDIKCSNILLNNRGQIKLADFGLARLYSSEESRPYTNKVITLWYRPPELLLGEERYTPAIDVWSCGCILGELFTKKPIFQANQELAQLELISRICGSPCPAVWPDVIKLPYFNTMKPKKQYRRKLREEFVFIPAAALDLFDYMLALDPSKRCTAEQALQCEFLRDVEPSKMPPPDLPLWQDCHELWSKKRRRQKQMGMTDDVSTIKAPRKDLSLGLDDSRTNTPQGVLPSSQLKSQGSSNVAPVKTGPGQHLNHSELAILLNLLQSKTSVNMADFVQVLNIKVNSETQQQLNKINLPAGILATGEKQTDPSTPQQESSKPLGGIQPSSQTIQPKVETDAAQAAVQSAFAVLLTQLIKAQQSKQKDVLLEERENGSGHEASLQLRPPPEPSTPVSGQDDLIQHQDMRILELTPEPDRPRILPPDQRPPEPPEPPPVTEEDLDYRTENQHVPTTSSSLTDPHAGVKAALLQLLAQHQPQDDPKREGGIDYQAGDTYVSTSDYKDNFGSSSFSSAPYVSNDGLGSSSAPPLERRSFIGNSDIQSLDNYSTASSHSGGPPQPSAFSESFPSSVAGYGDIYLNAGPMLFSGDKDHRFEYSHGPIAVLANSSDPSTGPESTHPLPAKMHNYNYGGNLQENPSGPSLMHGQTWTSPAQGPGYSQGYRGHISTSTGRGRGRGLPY
Method in brief: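 KiNativ profiling in HeLa lysate (5 mg/mL total protein). Lysate incubated 15 min with inhibitor at 50, 10, 2, 0.8 or 0 μM. ATP or ADP acylphosphate probe then added (5 μM final) and reacted 10 min. Reaction stopped with urea and analysed by targeted MS, using up to four fragment ions per kinase peptide-probe conjugate. % inhibition taken against untreated lysate. Run in duplicate.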

[5] = target: MAP/microtubule affinity-regulating kinase 3 (Homo sapiens, UniProt P27448); test: Inhibition of MARK3 in human HeLa cells lysate at 50 uM pre incubated for 15 mins followed by ADP acyl phosphate probe addition and measured after 10 mins by LC-MS/MS analysis relative to control; type: subcellular; conditions: time 25.0 min
MAP/microtubule affinity-regulating kinase 3, sequence (P27448 whole entry, looked up): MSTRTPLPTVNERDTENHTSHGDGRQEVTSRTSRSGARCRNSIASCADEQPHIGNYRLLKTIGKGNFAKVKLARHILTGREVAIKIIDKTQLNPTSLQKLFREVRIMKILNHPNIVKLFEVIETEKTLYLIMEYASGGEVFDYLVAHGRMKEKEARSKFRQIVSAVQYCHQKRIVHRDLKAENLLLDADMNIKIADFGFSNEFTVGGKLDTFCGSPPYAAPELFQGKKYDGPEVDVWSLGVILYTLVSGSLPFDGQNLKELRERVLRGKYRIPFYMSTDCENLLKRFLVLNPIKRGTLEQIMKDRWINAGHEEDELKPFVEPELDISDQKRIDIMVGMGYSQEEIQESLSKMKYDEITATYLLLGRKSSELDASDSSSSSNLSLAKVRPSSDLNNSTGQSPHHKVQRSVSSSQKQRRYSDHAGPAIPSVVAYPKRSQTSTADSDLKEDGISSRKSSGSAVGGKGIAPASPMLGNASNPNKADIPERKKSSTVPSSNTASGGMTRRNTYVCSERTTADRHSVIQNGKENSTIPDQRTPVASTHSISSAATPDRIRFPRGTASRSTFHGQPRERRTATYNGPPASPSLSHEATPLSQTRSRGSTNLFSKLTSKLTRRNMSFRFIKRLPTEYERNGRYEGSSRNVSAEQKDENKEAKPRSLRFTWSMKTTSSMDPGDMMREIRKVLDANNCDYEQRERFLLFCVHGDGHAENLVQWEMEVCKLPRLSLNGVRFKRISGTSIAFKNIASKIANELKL

[6] = Inhibition of PRKX/PRKY in human HeLa cells lysate at 10 uM pre incubated for 15 mins followed by ADP acyl phosphate probe addition and measured after 10 mins by LC-MS/MS analysis relative to control; conditions: 25 min, condition cancer
[7] = target: T2, Dual specificity mitogen-activated protein kinase kinase 3 (Homo sapiens) (UniProt P46734); test: Inhibition of MAP2K3 in human HeLa cells lysate at 10 uM pre incubated for 15 mins followed by ADP acyl phosphate probe addition and measured after 10 mins by LC-MS/MS analysis relative to control; type: subcellular; conditions: time 25.0 min
T2 sequence (whole entry): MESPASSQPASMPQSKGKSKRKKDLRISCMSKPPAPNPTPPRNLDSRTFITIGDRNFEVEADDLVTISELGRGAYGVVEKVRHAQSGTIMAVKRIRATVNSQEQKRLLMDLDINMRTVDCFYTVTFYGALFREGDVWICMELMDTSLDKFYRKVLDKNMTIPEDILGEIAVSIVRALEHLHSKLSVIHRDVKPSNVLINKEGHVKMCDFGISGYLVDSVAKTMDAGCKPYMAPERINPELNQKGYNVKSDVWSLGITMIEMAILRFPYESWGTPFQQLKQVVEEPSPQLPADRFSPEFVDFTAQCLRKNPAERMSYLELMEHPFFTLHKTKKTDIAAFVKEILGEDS

[8] = target: STE20-like serine/threonine-protein kinase (Homo sapiens, UniProt Q9H2G2); test: Inhibition of SLK in human HeLa cells lysate at 2 uM pre incubated for 15 mins followed by ADP acyl phosphate probe addition and measured after 10 mins by LC-MS/MS analysis relative to control; type: subcellular; conditions: time 25.0 min
STE20-like serine/threonine-protein kinase, sequence (Q9H2G2 whole entry, looked up): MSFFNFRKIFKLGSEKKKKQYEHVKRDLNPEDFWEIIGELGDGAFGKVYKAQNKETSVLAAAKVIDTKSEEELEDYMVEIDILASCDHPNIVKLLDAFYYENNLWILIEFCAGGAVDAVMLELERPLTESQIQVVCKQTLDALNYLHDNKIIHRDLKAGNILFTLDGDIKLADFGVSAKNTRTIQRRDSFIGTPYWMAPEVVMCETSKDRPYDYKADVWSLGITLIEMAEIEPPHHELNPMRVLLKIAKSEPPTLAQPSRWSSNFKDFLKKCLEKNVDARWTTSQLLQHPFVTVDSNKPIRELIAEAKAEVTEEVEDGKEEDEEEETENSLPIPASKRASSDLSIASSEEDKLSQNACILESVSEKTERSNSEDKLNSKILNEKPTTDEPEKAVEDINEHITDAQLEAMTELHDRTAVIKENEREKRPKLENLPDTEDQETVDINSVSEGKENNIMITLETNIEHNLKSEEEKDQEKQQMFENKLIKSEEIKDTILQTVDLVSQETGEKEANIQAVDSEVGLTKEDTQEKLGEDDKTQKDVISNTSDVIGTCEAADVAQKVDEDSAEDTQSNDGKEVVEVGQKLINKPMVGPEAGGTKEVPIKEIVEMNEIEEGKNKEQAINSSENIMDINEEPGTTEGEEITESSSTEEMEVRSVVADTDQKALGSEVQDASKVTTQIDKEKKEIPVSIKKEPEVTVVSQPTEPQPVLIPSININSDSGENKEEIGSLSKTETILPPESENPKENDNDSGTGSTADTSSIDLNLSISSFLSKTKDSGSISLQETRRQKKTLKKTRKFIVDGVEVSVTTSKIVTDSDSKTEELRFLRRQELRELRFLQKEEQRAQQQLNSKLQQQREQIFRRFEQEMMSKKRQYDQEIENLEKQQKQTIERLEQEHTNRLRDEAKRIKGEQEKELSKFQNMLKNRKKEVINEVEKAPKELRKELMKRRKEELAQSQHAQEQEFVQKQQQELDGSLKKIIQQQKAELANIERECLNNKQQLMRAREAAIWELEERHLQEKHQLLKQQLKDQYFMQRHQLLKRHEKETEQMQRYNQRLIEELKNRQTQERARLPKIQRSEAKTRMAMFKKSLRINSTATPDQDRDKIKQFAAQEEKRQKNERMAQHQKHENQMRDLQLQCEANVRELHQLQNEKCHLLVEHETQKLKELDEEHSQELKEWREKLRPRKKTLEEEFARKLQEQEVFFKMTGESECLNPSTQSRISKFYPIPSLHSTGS

[9] = target: Mitogen-activated protein kinase 14 (Homo sapiens, UniProt Q16539); test: Inhibition of p38a in human HeLa cells lysate at 10 uM pre incubated for 15 mins followed by ATP acyl phosphate probe addition and measured after 10 mins by LC-MS/MS analysis relative to control; type: subcellular; conditions: time 25.0 min
Mitogen-activated protein kinase 14, sequence (Q16539 whole entry, canonical isoform): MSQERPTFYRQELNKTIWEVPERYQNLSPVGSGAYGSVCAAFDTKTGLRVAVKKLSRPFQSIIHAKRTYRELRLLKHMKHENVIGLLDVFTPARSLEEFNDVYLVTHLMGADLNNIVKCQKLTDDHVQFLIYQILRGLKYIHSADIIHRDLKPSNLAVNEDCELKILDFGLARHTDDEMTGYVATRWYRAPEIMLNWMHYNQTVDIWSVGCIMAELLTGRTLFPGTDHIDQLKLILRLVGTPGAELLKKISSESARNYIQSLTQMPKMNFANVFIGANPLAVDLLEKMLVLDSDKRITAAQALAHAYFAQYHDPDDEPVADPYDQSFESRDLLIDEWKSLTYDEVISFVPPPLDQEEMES

[10] = target: T3, Phosphorylase b kinase gamma catalytic chain, liver/testis isoform (Homo sapiens) (UniProt P15735); test: Inhibition of PHKg2 in human HeLa cells lysate at 10 uM pre incubated for 15 mins followed by ATP acyl phosphate probe addition and measured after 10 mins by LC-MS/MS analysis relative to control; type: subcellular; conditions: time 25.0 min
T3 sequence (whole entry): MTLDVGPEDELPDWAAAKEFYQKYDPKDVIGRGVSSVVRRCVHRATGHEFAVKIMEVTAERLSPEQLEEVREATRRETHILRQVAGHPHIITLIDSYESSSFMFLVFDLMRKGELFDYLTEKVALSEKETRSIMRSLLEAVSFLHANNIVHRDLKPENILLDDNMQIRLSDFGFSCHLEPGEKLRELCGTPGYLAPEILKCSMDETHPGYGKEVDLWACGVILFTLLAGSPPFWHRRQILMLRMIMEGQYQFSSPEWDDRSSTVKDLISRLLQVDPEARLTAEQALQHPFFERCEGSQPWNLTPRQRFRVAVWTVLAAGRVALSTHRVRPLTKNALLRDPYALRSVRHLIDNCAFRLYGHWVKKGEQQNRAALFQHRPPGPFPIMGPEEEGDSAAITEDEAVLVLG

[11] = Inhibition of MAP3K5/MAP3K6/MAP3K15 in human HeLa cells lysate at 10 uM pre incubated for 15 mins followed by ATP acyl phosphate probe addition and measured after 10 mins by LC-MS/MS analysis relative to control; conditions: 25 min, condition cancer
[12] = target: T1, Dual specificity mitogen-activated protein kinase kinase 1; test: Inhibition of MAP2K1 in human HeLa cells lysate at 10 uM pre incubated for 15 mins followed by ATP acyl phosphate probe addition and measured after 10 mins by LC-MS/MS analysis relative to control; type: subcellular; conditions: time 25.0 min
[13] = target: p38 delta/gamma (Homo sapiens) (UniProt O15264+P53778); test: Inhibition of p38d/p38g in human HeLa cells lysate at 2 uM pre incubated for 15 mins followed by ATP acyl phosphate probe addition and measured after 10 mins by LC-MS/MS analysis relative to control; type: subcellular; conditions: time 25.0 min
[14] = Inhibition of PKD1/2 in human HeLa cells lysate at 2 uM pre incubated for 15 mins followed by ATP acyl phosphate probe addition and measured after 10 mins by LC-MS/MS analysis relative to control; conditions: 25 min, condition cancer
[15] = target: Glycogen synthase kinase-3 alpha (Homo sapiens, UniProt P49840); test: Inhibition of GSK3A in human HeLa cells lysate at 2 uM pre incubated for 15 mins followed by ATP acyl phosphate probe addition and measured after 10 mins by LC-MS/MS analysis relative to control; type: subcellular; conditions: time 25.0 min
Glycogen synthase kinase-3 alpha, sequence (P49840 2-483 limits assumed): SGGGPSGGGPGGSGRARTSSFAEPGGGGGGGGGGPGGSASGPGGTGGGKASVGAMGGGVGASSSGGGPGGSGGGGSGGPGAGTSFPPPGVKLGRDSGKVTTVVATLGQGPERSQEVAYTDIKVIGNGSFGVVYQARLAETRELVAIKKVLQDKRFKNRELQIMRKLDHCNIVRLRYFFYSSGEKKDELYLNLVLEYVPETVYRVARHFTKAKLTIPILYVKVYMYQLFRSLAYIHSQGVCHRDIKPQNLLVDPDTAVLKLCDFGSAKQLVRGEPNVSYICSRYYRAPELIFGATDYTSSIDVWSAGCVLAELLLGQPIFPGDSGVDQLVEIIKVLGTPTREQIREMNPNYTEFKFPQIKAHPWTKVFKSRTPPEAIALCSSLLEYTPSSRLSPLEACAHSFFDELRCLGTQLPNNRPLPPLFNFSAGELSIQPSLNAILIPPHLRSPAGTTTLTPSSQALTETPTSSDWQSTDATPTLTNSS

[16] = Half life in Sprague-Dawley rat at 2 mg/kg, po measured up to 8 hrs by LC-MS/MS analysis; type: ADME, organism-based; conditions: in vivo
Method in brief: (§1)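 Sprague-Dawley rats given one intravenous dose or one oral dose of 2 mg/kg. Plasma drug concentrations were followed over time, with samples taken out to 8 hr after dosing. PK parameters (clearance, volume of distribution, half-life, oral bioavailability, Cmax) were calculated from these concentration–time data.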

[17] = Clearance in Sprague-Dawley rat at 1 mg/kg, iv measured up to 8 hrs by LC-MS/MS analysis; type: ADME, organism-based; conditions: in vivo; method in brief: as §1

CCOc1cc(N2CCC(O)CC2)ccc1Nc1ncc2c(n1)N(C)c1ccccc1C(=O)N2C
IC50 (RPS6KA1/RPS6KA2/RPS6KA3): > 50 µM
IC50 [1]: > 50 µM
IC50 [2]: > 50 µM
IC50 [3]: > 50 µM
inhibition [4]: 12%
inhibition [5]: -3.3%
inhibition at 10 µM [6]: -14.3%
inhibition [7]: -9.7%
inhibition [8]: 13.3%
inhibition [9]: -4%
inhibition [10]: -4.9%
inhibition at 10 µM [11]: 1.4%
inhibition [12]: -1.9%
inhibition [13]: 100%
inhibition at 2 µM [14]: 27.1%
inhibition [15]: -5.5%
half-life [16]: 3.4 h
clearance [17]: 26 mL/min/kg
